Measured values published in ChEMBL document CHEMBL4368912, “Discovery and Development of N-[4-(1-Cyclobutylpiperidin-4-yloxy)phenyl]-2-(morpholin-4-yl)acetamide Dihydrochloride (SUVN-G3031): A Novel, Potent, Selective, and Orally Active Histamine H3 Receptor Inverse Agonist with Robust Wake-Promoting Activity” (J Med Chem, 2019).
Active and inactive are the calls of the source. The calls are words filed in the database; no cut-off is given here.

Legend:
Rattus norvegicus [1] = assay: Induction of wake promoting activity in orexin-B-saporin lesioned Wistar rat assessed as increase in wake time at 10 to 30 mg/kg, po dosed 15 mins before start of dark phase; format: functional, organism-based
Method in brief: (§1)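 Rats carried epidural frontal-cortex EEG screws, nuchal EMG leads, and bilateral lateral hypothalamic orexin-B-saporin (490 ng/0.8 µl). After at least 3 weeks' recovery, they were dosed 15 min before lights-off in a crossover design with a 1-week washout. Wake, NREM and REM time was totalled over 3 h. DREM was scored as REM after ≥60 s wake. Dunnett's test was used.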

[2] = Mutagenicity in Salmonella typhimurium TA98 in presence of metabolic activation by Ames test; format: toxicity; conditions: salmonella enterica subsp. enterica serovar typhimurium
[3] = Apparent permeability across basolateral to apical side in human Caco2 cells at 10 uM; format: ADME, cell-based; conditions: Caco-2
Method in brief: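 Caco-2 monolayers; bidirectional permeability measured at 10 µM, with and without the P-gp inhibitor verapamil.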

Rattus norvegicus [4] = assay: Effect on accumbal dopamine levels in Wistar rat at 100 mg/kg, po by microdialysis; format: ADME, organism-based; conditions: in vivo
[5] = Ratio of drug uptake in Wistar rat brain to plasma at 3 mg/kg, po by LC-MS/MS analysis; format: ADME, organism-based; conditions: brain and plasma, read-out: BPR
Method in brief: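 Fasted male Wistar rats were dosed orally with water for injection as the vehicle. Total brain and plasma concentrations were measured at 1 h after dosing and expressed as a ratio.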

PBL = assay: Clastogenic activity in human peripheral blood lymphocytes by chromosomal aberration test; format: toxicity, cell-based
CHO-K1 [6] = assay: Cytotoxicity in CHOK1 cells up to 300 uM incubated for 24 hrs by MTT assay; format: cell-based, Cricetulus griseus; conditions: chinese hamster, cho-k1, 24 h
[7] = Clearance in Beagle dog at 1 mg/kg, iv by LC-MS/MS analysis; format: ADME, organism-based, Canis lupus familiaris; conditions: in vivo
CHO-K1 [8] = assay: Induction of phospholipidosis in CHOK1 cells up to 300 uM incubated for 24 hrs by fluorescent-labeled phospholipid probe NBD-PE based fluorescence assay; format: cell-based, Cricetulus griseus; conditions: chinese hamster, cho-k1, 24 h
[9] = Fraction unbound in human plasma at 1 uM by equilibrium dialysis; format: ADME, cell-free
Method in brief: (§2)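 Rapid equilibrium dialysis of fresh rat, dog or human plasma at a compound concentration of 1.0 µM. Unbound fraction reported as a percentage.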

[10] = Fraction unbound in dog plasma at 1 uM by equilibrium dialysis; format: ADME, cell-free, Canis lupus familiaris; method in brief: as §2
[11] = Fraction unbound in rat plasma at 1 uM by equilibrium dialysis; format: ADME, cell-free; method in brief: as §2
Cytochrome P450 2C19 = Cytochrome P450 2C19 (Homo sapiens, UniProt P33261); assay: Inhibition of CYP2C19 (unknown origin); format: ADME
Sequence of Cytochrome P450 2C19 (P33261 whole entry): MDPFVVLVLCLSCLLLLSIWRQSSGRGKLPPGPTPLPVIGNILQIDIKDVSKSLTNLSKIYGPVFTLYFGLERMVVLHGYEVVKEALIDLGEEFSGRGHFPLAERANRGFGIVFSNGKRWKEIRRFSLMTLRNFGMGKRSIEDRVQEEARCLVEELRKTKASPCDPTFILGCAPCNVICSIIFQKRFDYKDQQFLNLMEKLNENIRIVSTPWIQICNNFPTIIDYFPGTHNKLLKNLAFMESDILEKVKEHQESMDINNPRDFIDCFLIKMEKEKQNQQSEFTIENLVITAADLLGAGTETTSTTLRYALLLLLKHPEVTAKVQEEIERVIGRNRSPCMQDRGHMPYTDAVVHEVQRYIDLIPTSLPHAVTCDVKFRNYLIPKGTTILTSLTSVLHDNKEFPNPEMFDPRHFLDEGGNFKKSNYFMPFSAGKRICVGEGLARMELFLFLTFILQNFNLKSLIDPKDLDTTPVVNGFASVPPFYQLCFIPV

[12] = Toxicity in dog assessed as effect on body weight at 10 to 25 mg/kg, po; format: organism-based, Canis lupus familiaris; conditions: in vivo
Method in brief: (§3)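 Male dogs received oral doses of 10, 18 and 25 mg/kg. Body weight, body temperature, blood pressure, heart rate and ECG were monitored.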

Cytochrome P450 2E1 = Cytochrome P450 2E1 (Homo sapiens, UniProt P05181); assay: Inhibition of CYP2E1 (unknown origin); format: ADME
Sequence of Cytochrome P450 2E1 (P05181 whole entry): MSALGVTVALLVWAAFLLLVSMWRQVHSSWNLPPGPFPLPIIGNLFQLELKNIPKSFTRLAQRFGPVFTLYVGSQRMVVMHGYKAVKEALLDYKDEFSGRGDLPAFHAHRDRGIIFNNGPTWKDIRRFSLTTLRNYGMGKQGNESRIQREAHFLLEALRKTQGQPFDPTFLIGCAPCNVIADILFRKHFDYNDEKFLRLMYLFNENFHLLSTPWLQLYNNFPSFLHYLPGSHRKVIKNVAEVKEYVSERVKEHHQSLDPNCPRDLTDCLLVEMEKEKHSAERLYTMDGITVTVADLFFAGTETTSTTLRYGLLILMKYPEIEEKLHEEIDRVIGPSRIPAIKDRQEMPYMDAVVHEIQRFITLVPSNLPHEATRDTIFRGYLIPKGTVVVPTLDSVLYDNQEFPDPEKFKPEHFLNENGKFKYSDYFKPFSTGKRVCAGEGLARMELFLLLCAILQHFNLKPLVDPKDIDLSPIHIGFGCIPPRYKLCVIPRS

Cytochrome P450 2B6 = molecular target: T1, Cytochrome P450 2B6 (Homo sapiens, UniProt P20813); assay: Inhibition of CYP2B6 (unknown origin); format: ADME
T1 sequence (P20813 whole entry): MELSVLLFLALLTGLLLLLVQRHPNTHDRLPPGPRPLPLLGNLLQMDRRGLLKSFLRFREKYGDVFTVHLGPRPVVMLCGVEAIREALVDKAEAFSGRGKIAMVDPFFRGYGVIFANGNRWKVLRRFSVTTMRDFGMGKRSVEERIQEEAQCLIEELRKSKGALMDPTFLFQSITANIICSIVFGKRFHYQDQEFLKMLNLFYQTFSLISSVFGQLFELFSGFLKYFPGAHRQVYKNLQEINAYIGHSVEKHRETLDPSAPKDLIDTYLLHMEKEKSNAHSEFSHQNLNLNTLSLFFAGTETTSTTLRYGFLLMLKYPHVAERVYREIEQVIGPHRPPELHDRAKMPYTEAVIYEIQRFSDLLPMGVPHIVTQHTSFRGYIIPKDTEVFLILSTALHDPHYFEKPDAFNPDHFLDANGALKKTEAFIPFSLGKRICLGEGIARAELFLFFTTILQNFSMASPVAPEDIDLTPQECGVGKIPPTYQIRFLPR

[13] = Respiratory toxicity in Wistar rat up to 90 mg/kg, po; format: organism-based; conditions: in vivo
Method in brief: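 Respiratory safety was evaluated in rats given single oral doses of 10, 30 and 90 mg/kg.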

[14] = Mutagenicity in Salmonella typhimurium TA1535 in presence of metabolic activation by Ames test; format: toxicity; conditions: salmonella enterica subsp. enterica serovar typhimurium
Rattus norvegicus [15] = assay: Induction of wake promoting activity in orexin-B-saporin lesioned Wistar rat assessed as decrease in number of direct REM sleep onset episodes at 10 to 30 mg/kg, po dosed 15 mins before start of dark phase; format: functional, organism-based; method in brief: as §1
[16] = Metabolic stability in rat hepatocytes after 30 mins by LC-MS/MS analysis; format: ADME, cell-based, Hepatocyte; conditions: read-out: Stability
Rattus norvegicus [17] = assay: Effect on locomotor activity in Wistar rat up to 100 mg/kg, po by open field test; format: ADME, organism-based; conditions: in vivo
[18] = Metabolic stability in human hepatocytes after 30 mins by LC-MS/MS analysis; format: ADME, cell-based, Hepatocyte; conditions: read-out: Stability
[19] = Mutagenicity in Salmonella typhimurium TA100 in absence of metabolic activation by Ames test; format: toxicity; conditions: salmonella enterica subsp. enterica serovar typhimurium
Method in brief: (§4)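 Reverse-mutation test in Salmonella typhimurium TA1537, TA1535, TA98 and TA100 and in E. coli WP2 uvrA, run with and without metabolic activation.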

[20] = Toxicity in dog assessed as effect on body temperature at 10 to 25 mg/kg, po; format: organism-based, Canis lupus familiaris; conditions: in vivo; method in brief: as §3
[21] = Metabolic stability in human liver microsomes in presence of NADPH after 30 mins by LC-MS/MS analysis; format: ADME, Microsome; conditions: read-out: Stability
Rattus norvegicus [22] = assay: Effect on striatal dopamine levels in Wistar rat at 100 mg/kg, po by microdialysis; format: ADME, organism-based; conditions: in vivo
[23] = Toxicity in dog assessed as effect on heart rate at 10 to 25 mg/kg, po; format: organism-based, Canis lupus familiaris; conditions: in vivo; method in brief: as §3
[24] = Tmax in Beagle dog at 3 mg/kg, po or 1 mg/kg, iv by LC-MS/MS analysis; format: ADME, organism-based, Canis lupus familiaris; conditions: in vivo
[25] = AUCt in Beagle dog at 3 mg/kg, po by LC-MS/MS analysis; format: ADME, organism-based, Canis lupus familiaris; conditions: in vivo
[26] = AUC (0 to 24 hrs) in Wistar rat at 1 mg/kg, iv by LC-MS/MS analysis; format: ADME, organism-based; design: time < 24 hr, dose 1 mg/kg, route intravenous; conditions: Wistar, in vivo
Method in brief: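 Fasted male Wistar rats; compound in water for injection, given i.v. (2 mL/kg) or p.o. (10 mL/kg). Plasma exposure measured as AUC0-24hr.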

[27] = Metabolic stability in dog liver microsomes in presence of NADPH after 30 mins by LC-MS/MS analysis; format: ADME, Canis lupus familiaris, Microsome; conditions: read-out: Stability
[28] = Toxicity in dog assessed as effect on blood pressure at 10 to 25 mg/kg, po; format: organism-based, Canis lupus familiaris; conditions: in vivo; method in brief: as §3
[29] = Volume of distribution in Beagle dog at 1 mg/kg, iv by LC-MS/MS analysis; format: ADME, organism-based, Canis lupus familiaris; conditions: in vivo
[30] = molecular target: Voltage-gated inwardly rectifying potassium channel KCNH2 (Homo sapiens, UniProt Q12809); assay: Inhibition of human ERG expressed in HEK293 cells by whole-cell patch clamp assay; format: cell-based
Sequence of Voltage-gated inwardly rectifying potassium channel KCNH2 (Q12809 whole entry): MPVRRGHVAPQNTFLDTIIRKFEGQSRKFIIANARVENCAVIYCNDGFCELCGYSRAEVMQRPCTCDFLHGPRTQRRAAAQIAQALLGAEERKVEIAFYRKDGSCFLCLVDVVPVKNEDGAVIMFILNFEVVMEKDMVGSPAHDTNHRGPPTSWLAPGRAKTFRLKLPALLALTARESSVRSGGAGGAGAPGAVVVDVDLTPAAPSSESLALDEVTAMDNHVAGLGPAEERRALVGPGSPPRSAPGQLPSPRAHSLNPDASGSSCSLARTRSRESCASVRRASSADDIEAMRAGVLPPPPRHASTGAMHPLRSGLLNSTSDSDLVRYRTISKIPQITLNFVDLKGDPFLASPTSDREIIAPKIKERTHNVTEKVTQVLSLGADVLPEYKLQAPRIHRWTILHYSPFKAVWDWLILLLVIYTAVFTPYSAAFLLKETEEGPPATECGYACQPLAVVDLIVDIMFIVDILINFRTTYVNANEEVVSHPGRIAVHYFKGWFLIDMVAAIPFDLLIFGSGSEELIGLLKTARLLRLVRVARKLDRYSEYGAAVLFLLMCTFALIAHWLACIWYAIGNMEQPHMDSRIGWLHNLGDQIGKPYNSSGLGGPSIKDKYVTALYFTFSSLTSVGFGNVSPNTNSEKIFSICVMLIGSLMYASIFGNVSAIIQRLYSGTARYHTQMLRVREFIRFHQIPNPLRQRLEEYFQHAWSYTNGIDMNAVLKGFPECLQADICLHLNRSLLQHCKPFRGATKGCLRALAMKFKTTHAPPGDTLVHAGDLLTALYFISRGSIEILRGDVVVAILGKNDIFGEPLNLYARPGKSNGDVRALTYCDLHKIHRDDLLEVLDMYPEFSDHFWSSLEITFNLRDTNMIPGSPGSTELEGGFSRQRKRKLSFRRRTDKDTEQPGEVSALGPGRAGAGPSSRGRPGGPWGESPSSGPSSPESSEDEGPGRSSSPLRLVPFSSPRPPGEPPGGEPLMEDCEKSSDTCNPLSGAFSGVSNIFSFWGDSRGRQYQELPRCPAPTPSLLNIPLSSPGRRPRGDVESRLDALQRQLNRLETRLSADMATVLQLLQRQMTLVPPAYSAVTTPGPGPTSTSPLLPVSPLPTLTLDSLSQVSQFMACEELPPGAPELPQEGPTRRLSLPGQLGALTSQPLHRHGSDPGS

[31] = Metabolic stability in monkey liver microsomes in presence of NADPH after 30 mins by LC-MS/MS analysis; format: ADME, Macaca mulatta, Microsome; conditions: rhesus monkey, read-out: Stability
[32] = Mutagenicity in Escherichia coli WP2 in presence of metabolic activation by Ames test; format: toxicity; method in brief: as §4

Structure (SMILES): Cl.Cl.O=C(CN1CCOCC1)Nc1ccc(OC2CCN(C3CCC3)CC2)cc1
- Activity (Rattus norvegicus [1]): Active
- Activity [2]: Non-Toxic
- Papp B→A at 10 µM [3]: 30.8 ×10⁻⁶ cm/s
- Activity (Rattus norvegicus [4]): Non-Toxic
- Kp [5]: 0.93
- Activity (PBL): Non-Toxic
- Activity (CHO-K1 [6]): Non-Toxic
- clearance [7]: 36 mL/min/kg
- Activity (CHO-K1 [8]): Non-Toxic
- fraction unbound at 1 µM [9]: 0.7
- fraction unbound at 1 µM [10]: 0.52
- fraction unbound at 1 µM [11]: 0.37
- IC50 (Cytochrome P450 2C19): > 45 µM
- Activity [12]: Non-Toxic
- IC50 (Cytochrome P450 2E1): > 10 µM
- IC50 (Cytochrome P450 2B6): > 45 µM
- Activity [13]: Non-Toxic
- Activity [14]: Non-Toxic
- Activity (Rattus norvegicus [15]): Active
- remaining at 0.5 h [16]: 37%
- Activity (Rattus norvegicus [17]): Non-Toxic
- remaining at 0.5 h [18]: < 5%
- Activity [19]: Non-Toxic
- Activity [20]: Non-Toxic
- remaining at 0.5 h [21]: < 5%
- Activity (Rattus norvegicus [22]): Non-Toxic
- Activity [23]: Non-Toxic
- Tmax [24]: 15 to 60 min
- AUC(0-t) [25]: 1120 ng·h/mL
- AUC(0-t) at 24 h [26]: 263 ng·h/mL
- remaining at 0.5 h [27]: 13%
- Activity [28]: Non-Toxic
- Vd [29]: 5.2 L/kg
- IC50 [30]: > 10 µM
- remaining at 0.5 h [31]: 35%
- Activity [32]: Non-Toxic
